OX1R antag-1 = OX1R (human) antagonism | OX1R-expressing cells, FRET antagonist read-out | O43613 | hit rate 1.8% among 330,000 | inhibition, % at 6.6 µM | AID 485270; in the data active = inhibition mostly above about 38%, no sharp cut-off; inactive = mostly below about 40%;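 also: 0% = agonist challenge alone and 100% = reference antagonist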
CHO parental Ca = counter-screen: ATP calcium response change in parental CHO cells. parental CHO-K1, ATP-induced calcium, Fluo-8 fluorescence. inhibition, % at 5.6 µM. hit rate 0.63% among 330,000. AID 463079;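 active = inhibition above that plate's mean sample inhibition plus 3 SD, cut at about 26% in these data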;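 also: 0% = ATP-challenged DMSO wells and 100% = DMSO wells without ATP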
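material = parental CHO cells | also added = ATP as calcium-mobilizing challenge | dosing = single point at 5.6 µM | detection = intracellular calcium via Fluo-8 no-wash fluorescent dye | read-out = % inhibition | benchmarks = low control ATP plus DMSO, high control DMSO only | repeats = one well per compound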
OX1R antag-2 = human HCRTR1 antagonism | O43613 | CHO/OX1R cells, Fluo-8 calcium fluorescence, orexin A | inhibition, % at 5 µM | hit rate 0.43% among 330,000;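 active = inhibition above its plate's threshold, mean inhibition of all tested compounds on the plate plus 3 SD, cut at about 37% in these data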;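 also: 0% = orexin A challenge wells and 100% = SB-334867-A antagonist wells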
TAAR1 antag = antagonists of human TAAR1; Q96RJ0; CHO RD-HGA16 TAAR1, Fluo-8 calcium fluorescence, antagonist; inhibition, % at 3 µM; hit rate 1.5% among 360,000; AID 624466;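 active = inhibition above a per-plate cutoff, the mean inhibition of test compounds on that plate plus 3 SD, cut at about 49% in these data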;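 also: 0% = DMSO plus EC80 beta-PEA response and 100% = DMSO alone without agonist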
Target sequence (Q96RJ0 whole entry, looked up): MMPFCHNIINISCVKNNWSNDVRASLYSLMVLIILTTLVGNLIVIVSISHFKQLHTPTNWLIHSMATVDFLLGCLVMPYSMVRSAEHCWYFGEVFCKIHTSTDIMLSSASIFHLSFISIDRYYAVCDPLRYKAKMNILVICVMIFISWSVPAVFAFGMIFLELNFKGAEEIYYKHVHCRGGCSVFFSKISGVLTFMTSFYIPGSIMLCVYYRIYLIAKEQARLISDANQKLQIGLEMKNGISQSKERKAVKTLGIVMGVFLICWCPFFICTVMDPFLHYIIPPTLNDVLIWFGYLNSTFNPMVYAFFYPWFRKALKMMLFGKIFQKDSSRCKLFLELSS
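Test system: RD-HGA16 CHO cells with stable hTAAR1 and Gα16 / Probe or stimulus: EC80 β-phenethylamine stimulus / Times: seeding 17-24 h prior, 75-min 37 °C, 30-min RT dye loading / Detection: Fluo-8 calcium-sensitive fluorescence / Read-out basis: % inhibition scaled between DMSO and EC80 PEA controls / Repeats: singlicate, one well per test compound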
GPR7 antag = human neuropeptides B/W receptor 1 antagonism; GPR7-expressing cells, fluorescence antagonist assay; hit rate 1.1% among 290,000; inhibition, % at 4.4 µM; in the data active = inhibition above about 16%, passing the limit was not always enough;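 also: cells stimulated with the agonist NPW; 0% = agonist with vehicle and 100% = vehicle without agonist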
Target sequence (P48145 whole entry, looked up): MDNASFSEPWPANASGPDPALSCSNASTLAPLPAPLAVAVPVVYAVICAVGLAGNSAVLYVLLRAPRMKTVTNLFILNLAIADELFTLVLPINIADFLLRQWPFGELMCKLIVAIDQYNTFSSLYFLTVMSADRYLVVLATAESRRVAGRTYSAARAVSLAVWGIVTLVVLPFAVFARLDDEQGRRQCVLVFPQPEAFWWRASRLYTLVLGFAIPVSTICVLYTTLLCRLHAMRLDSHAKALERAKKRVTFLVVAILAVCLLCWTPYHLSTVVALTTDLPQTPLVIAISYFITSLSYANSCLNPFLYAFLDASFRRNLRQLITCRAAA
TAAR1 ag = agonists of human TAAR1. Q96RJ0. CHO RD-HGA16 TAAR1, Fluo-8 calcium fluorescence; vehicle wells 0%, saturating PEA agonist 100%. activation, % at 3 µM. hit rate 0.99% among 360,000;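 active = activation above the mean activation of all test compounds in the run plus 3 SD, cut at about 38% in these data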
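test system = CHO RD-HGA16 cells carrying human TAAR1 plus Gα16 | schedule = 17-24 h seeding, 75 min 37 °C dye, 30 min RT | compound dosing = 3 µM single concentration | control set = DMSO and PEA EC100 | replicates = n 1 | signal = Fluo-8 fluorescence, 5 s baseline then 140 s kinetic read | measure = percent activation vs PEA EC100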
TAAR1 ag conf = human TAAR1 agonism, confirmed. shares compounds with TAAR1 ag. CHO RD-HGA16 TAAR1, Fluo-8 calcium fluorescence; scaled: DMSO 0%, maximal phenethylamine 100%. activation, % at 3 µM. hit rate 82% among 2,400. AID 651783;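 active = activation above a cutoff set at the run's mean compound activation plus 3 SD, cut at about 39% in these data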
Ga16 nonsel ag = counter-screen for TAAR1 agonists: nonselective agonists in parental cells. shares compounds with TAAR1 ag. CHO-Ga16 parental, Fluo-8 calcium fluorescence; normalized to maximal ATP response, DMSO zero. activation, % at 3 µM. hit rate 50% among 2,400. AID 651787;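 active = activation above the run cutoff, the mean activation over all tested wells plus 3 SD, cut at about 12% in these data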;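 also: 0% = DMSO wells and 100% = maximal ATP response on the peak over basal ratio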
TAAR1 desensitize = TAAR1 response desensitization, agonist counter-screen; shares compounds with TAAR1 ag; CHO RD-HGA16 hTAAR1, Fluo-8 calcium, beta-PEA response inhibition; inhibition, % at 3 µM; hit rate 46% among 2,400; AID 651951;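 active = inhibition above the run cutoff, the mean inhibition of all test compounds plus 3 SD, cut at about 49% in these data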;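 also: beta-PEA stimulus applied at its EC80; loss of beta-PEA calcium signal after compound pretreatment read as receptor desensitization; 0% = DMSO with beta-PEA at EC80 and 100% = DMSO alone without agonist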
Ga16 antag count = nonselective Ga16 antagonist in TAAR1 agonist counter-screen. shares compounds with TAAR1 ag. hit rate 39% among 2,400. CHO-Ga16 ATP-induced calcium, Fluo-8 fluorescence. inhibition, % at 3 µM. AID 651952;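 active = inhibition above the plate's mean compound inhibition plus 3 SD, computed per plate, cut at about 22% in these data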;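 also: 0% = EC80 ATP with DMSO and 100% = DMSO wells without ATP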
Active calls of the source: *; nt = no result given. Hits are enriched below; roughly 4.5% of the tested compounds scored in any of these assays.

SMILES	OX1R antag-1	CHO parental Ca	OX1R antag-2	TAAR1 antag	GPR7 antag	TAAR1 ag	TAAR1 ag conf	Ga16 nonsel ag	TAAR1 desensitize	Ga16 antag count
Cc1[nH]c2ccccc2c1CC(=O)Nc1ccc(Nc2cccnc2)c(-c2ccc(Cl)c(Cl)c2)c1	nt	nt	nt	10	nt	2	nt	nt	nt	nt
COc1ccccc1OCc1ccc(C(=O)Nc2ccccc2)cc1	8	-4	-12	57*	nt	63*	46*	27*	60*	37*
O=C(NCCc1cccc(F)c1)[C@@H]1CSC2c3ccccc3C(=O)N21 (stereo partly drawn)	20	-35	-12	14	9	54*	77*	3	43	15
CCN1CCc2nc3sc(C(=O)N4CCc5ccccc5C4)c(N)c3cc2C1	30	-15	-10	14	0	80*	67*	4	12	13
Cc1ccc(OCC(=O)NNC(=S)NC(=O)C(C)(C)C)c(Br)c1	6	-1	-3	106*	-12	155*	132*	109*	98*	72*
CNc1nc(N)c([N+](=O)[O-])c(NC2CCCCC2)n1	nt	nt	nt	-22	-25	60*	90*	42*	-2	-17
COC(=O)N1C[C@H](OC(=O)c2ccc(-c3ccccc3)cc2)[C@H]2C[C@@H]1c1ccccc1O2	nt	nt	nt	-16	nt	0	nt	nt	nt	nt
CCC(C)(C)C(=O)Nc1ncc(S(=O)(=O)c2ccc([N+](=O)[O-])cc2)s1	4	-4	16	39	25	104*	76*	52*	52*	41*
COc1ccc(CC(N)c2csc(Nc3nccc(C(F)(F)F)n3)n2)cc1 (stereo not drawn)	nt	nt	nt	22	nt	52*	53*	21*	28	23*
COC(=O)[C@]12C[C@H](CC(=O)NCCc3ccccc3OC)C(=O)N(CCC3=CCCCC3)C1=C[C@H](COCc1ccccc1)O[C@@H]2C	nt	nt	nt	-12	nt	19	nt	nt	nt	nt
O=C1NC(c2ccc3c(c2)OCO3)c2c(-c3ccccc3)n[nH]c21 (stereo not drawn)	nt	nt	nt	-6	nt	4	nt	nt	nt	nt
Cc1ccc2cc(C#N)c(N3CCN(C)CC3)nc2c1	10	0	0	1	-8	18	nt	nt	nt	nt
NC(Cc1ccc(Cl)cc1)c1csc(Nc2nccc(C(F)(F)F)n2)n1 (stereo not drawn)	nt	nt	nt	38	nt	55*	88*	62*	74*	73*
CN(C)c1ccc(C=NCC2COc3ccccc3O2)cc1 (stereo not drawn)	12	1	-8	13	1	75*	82*	4	59*	7
O=C(CNCc1ccccn1)N1CCc2ccccc2C1	11	-7	-2	3	0	47*	28	0	-2	6
CN(C)c1ccc(/C=C2\SC(=S)N(Nc3ncc(C(F)(F)F)cc3Cl)C2=O)cc1	8	76*	100*	87*	8	123*	76*	122*	77*	90*
O=C(NCCc1ccc([N+](=O)[O-])cc1)c1ccccc1	4	-2	0	-23	-3	2	nt	nt	nt	nt
Cc1c(C(=O)NCc2ccc(C(F)(F)F)cc2)sc(=O)n1Cc1cccc(F)c1	nt	nt	nt	100*	nt	127*	114*	77*	97*	71*
COc1ccc(C(CCN2CCCC(C)C2)c2c(OC)cc(OC)c3c(-c4ccccc4)cc(=O)oc23)cc1 (stereo not drawn)	16	3	11	45	nt	56*	47*	37*	47	42*
CC(C)C(N)c1csc(Nc2ccc(C(=O)c3ccccc3)cc2)n1 (stereo not drawn)	nt	nt	nt	-4	nt	48*	62*	14*	20	25*
CC(Oc1ccc(Br)cc1)C(=O)Nc1ccc(S(=O)(=O)N(C)C2CCN(C)CC2)cc1 (stereo not drawn)	-4	51*	40	99*	nt	140*	140*	100*	102*	82*
CCCCNC(=O)O[C@@H]1C[C@H]2CCC(=O)N3CC[C@@H](C1)[C@@H]23	7	-12	-8	3	11	1	nt	nt	nt	nt
CC1=NOC(=O)/C1=C\c1ccc(-c2ccccc2Br)o1	nt	nt	nt	75*	13	46*	32	29*	56*	65*
COc1cc(C(=O)NC(CCSC)C(=O)Nc2ccc(N3CCOCC3)cc2)cc(OC)c1OC (stereo not drawn)	nt	nt	nt	-22	nt	7	nt	nt	nt	nt
COc1ccc(NC(=O)N2CCc3ccccc3C2)c(OC)c1	12	1	-14	20	-2	44*	48*	0	-10	-4
SMILES	OX1R antag-1	CHO parental Ca	OX1R antag-2	TAAR1 antag	GPR7 antag	TAAR1 ag	TAAR1 ag conf	Ga16 nonsel ag	TAAR1 desensitize	Ga16 antag count
O=S1(=O)CC(N2CCC(Cc3ccccc3)CC2)CN1CCc1ccccc1 (stereo not drawn)	nt	nt	nt	-15	nt	13	nt	nt	nt	nt
CCCNc1nc(Nc2ccc(C)c(Cl)c2)c2cnn(C)c2n1	3	-17	-31	-22	-15	2	nt	nt	nt	nt
Clc1cccc(CNc2nc(-c3cccnc3)nc3ccccc23)c1	nt	nt	nt	45	6	6	nt	nt	nt	nt
Cc1cc(C)nc(N2CCCC(C(=O)NCCc3ccccc3F)C2)n1 (stereo not drawn)	12	-31	-14	8	8	45*	76*	2	38	11
CCOc1ccc(/C(C)=N/NC(=O)c2nnn(-c3nonc3N)c2-c2cccs2)cc1	18	1	2	47	-13	119*	117*	88*	38	13
CCCS(=O)(=O)NC(=O)C1(C)CCCN(C(=O)c2cccc(C(F)(F)F)c2)C1 (stereo not drawn)	nt	nt	nt	-34	nt	2	nt	nt	nt	nt
COc1cc(/C=C2/C(=O)c3cccc([N+](=O)[O-])c3C2=O)c(Br)cc1O	24	-12	-2	26	-6	50*	37	28*	42	46*
NC(=O)[C@@H]1CCCN1C(=O)[C@H]1O[C@@H](n2ccc(N)nc2=O)[C@H](O)[C@@H]1O	nt	nt	nt	5	nt	2	nt	nt	nt	nt
CC1=C(C(=O)N(C)C)CC(CC(=O)NCCc2ccccn2)C(=O)N1CCCN1CCCC1=O (stereo not drawn)	nt	nt	nt	-9	nt	49*	44*	0	6	10
Cc1ccc(S(=O)(=O)NCC2CCN(C(=O)C(=O)c3cccs3)CC2)cc1	nt	nt	nt	-12	nt	2	nt	nt	nt	nt

Screens (PubChem BioAssay)
